In the library only some 4.1% were active in any assay of this set; here they are far more common.
H9c2 TAG inh = reduces triacylglycerol accumulation in H9c2 cells; Nile Red lipid (TAG) fluorescence; cells loaded with 200 µM oleic acid; AID 651582; inhibition, % at 12.5 µM; 230,000 tested, 0.66% active;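 active = pattern-corrected inhibition of lipid staining of at least 50% with the nuclear-stain viability signal not falling by more than 50%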;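 note: 0% = DMSO wells and 100% = triacsin C control wells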
AHR act = human AHR activation; AID 2796; 320,000 tested, 2.5% active; AHR-responsive luciferase reporter cells, luminescence; activation, % at 5 µM; P35869; in the data active = activation above about 47%;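 note: 0% = vehicle wells and 100% = reference agonist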
Target sequence (P35869 whole entry, looked up): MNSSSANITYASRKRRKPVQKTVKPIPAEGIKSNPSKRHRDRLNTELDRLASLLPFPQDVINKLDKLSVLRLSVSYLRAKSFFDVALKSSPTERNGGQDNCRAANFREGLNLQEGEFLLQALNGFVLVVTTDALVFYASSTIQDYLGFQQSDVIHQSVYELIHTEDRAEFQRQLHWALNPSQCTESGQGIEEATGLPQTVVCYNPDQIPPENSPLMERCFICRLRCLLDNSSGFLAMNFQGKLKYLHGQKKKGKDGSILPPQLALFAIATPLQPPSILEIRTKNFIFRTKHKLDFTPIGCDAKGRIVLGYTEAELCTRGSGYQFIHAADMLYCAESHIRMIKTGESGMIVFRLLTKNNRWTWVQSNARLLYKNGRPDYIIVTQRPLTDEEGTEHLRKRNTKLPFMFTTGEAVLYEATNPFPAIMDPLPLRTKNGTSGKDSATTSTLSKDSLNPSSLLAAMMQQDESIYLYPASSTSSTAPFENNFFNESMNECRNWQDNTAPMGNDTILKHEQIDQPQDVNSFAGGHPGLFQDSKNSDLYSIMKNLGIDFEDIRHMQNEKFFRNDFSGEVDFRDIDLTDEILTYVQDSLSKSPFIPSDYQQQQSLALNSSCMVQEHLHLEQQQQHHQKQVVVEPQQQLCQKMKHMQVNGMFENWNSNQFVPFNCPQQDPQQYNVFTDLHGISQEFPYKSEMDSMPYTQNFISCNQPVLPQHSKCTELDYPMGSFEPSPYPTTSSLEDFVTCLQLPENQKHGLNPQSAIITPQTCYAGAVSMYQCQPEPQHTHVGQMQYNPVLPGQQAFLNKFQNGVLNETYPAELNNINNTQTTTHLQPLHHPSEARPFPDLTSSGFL
TbMetRS inhib = Trypanosoma brucei MetRS inhibition. purified T. brucei MetRS, ATP depletion, Kinase-Glo luminescence. inhibition, % at 11.9 µM. 360,000 tested, 0.4% active;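 active = inhibition above a per-plate cutoff of the control wells' mean inhibition plus 3 SD, cut at about 5.5% in these data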;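 note: 0% = DMSO wells median and 100% = median of wells with control inhibitor compound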
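Measured by: Kinase-Glo luciferase luminescence reporting remaining unconsumed ATP. Material: purified T. brucei MetRS enzyme. Doses: 11.9 µM compound single dose, 0.9% DMSO. Medium: HEPES buffer containing pyrophosphatase, BSA, spermine, DTT. Times: 15 min preincubation, 2 h reaction, all 25 °C. Reagent: methionine, ATP and bulk E. coli tRNA.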
SMARCA2 activ = SMARCA2 function activation, primary screen. MG213 cells, MMTV-luciferase reporter, dexamethasone, overnight. activation, % at 9.1 µM. 370,000 tested, 1% active; in the data active = activation above about 7.8%;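 note: 0% = vehicle wells and 100% = reference activator wells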
Efflux pump mplx = antifungal efflux pump inhibition, Nile Red retention. AID 485275. inhibition, % at 10 µM. S. cerevisiae Candida pump triplex. 330,000 tested, 0.44% active;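 active = plate passing quality check with inhibition over a set limit, or well fluorescence over plate mean plus 4 SD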;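 note: Nile Red retained in pooled yeast measured as flow cytometry median fluorescence; 0% = buffer negative control and 100% = Enniatin B positive control; higher means more Nile Red kept so more efflux inhibition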
H9c2 TAG conf = triacylglycerol accumulation inhibition, confirmation. shares compounds with H9c2 TAG inh. H9c2 lipid accumulation, Nile Red fluorescence; cells loaded with 200 µM oleic acid. inhibition, % at 12.5 µM. 990 tested, 71% active;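 active = mean inhibition across replicates of 40% or more; inactive = mean inhibition below 40%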;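 note: plate controls were DMSO only wells for no effect and Triacsin C treated wells for full effect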
An asterisk follows results filed as active.

Results for Cc1noc(C)c1NC(=O)N(C)C[C@@H]1OCc2cn(nn2)CCCC(=O)N([C@@H](C)CO)C[C@H]1C ?
SMARCA2 activ: 0

Results for Cc1ccc(S(=O)(=O)NCC(=O)N2CCN(c3ccccn3)CC2)s1 ?
SMARCA2 activ: -5

What do the screens show for `COc1ccc(CC(N)c2csc(NC(=O)c3cccc(OC(F)(F)F)c3)n2)cc1` (stereo not drawn)?
H9c2 TAG inh: 52*; TbMetRS inhib: 0; SMARCA2 activ: -5; H9c2 TAG conf: 34

What do the screens show for `COC(=O)C1=C(C)N(Cc2ccccc2C(F)(F)F)C(=NCc2ccc(C(F)(F)F)cc2)NC1c1ccc(Cl)cc1` (stereo not drawn)?
SMARCA2 activ: -2

How did CCOc1ccc(N(CC(=O)Nc2c(C)n(C)n(-c3ccccc3)c2=O)S(=O)(=O)c2ccc(C)c(C)c2)cc1 do in these assays?
SMARCA2 activ: -5

Results for COC(=O)C1=C(C)N(Cc2ccccc2)C(=NCc2cc(OC)c(OC)c(OC)c2)N[C@H]1c1ccc(Br)cc1 ?
H9c2 TAG inh: 62*; AHR act: -1; TbMetRS inhib: 0; Efflux pump mplx: 0; H9c2 TAG conf: 62*

What do the screens show for `Cc1ccc2nc(-c3ccc(NC(=O)CSc4nnc(-c5ccccc5)n4Cc4ccco4)cc3)sc2c1`?
SMARCA2 activ: 1

Results for C/C(=N\OC(=O)NC(C)C)c1sc(-c2ccccc2)nc1C ?
H9c2 TAG inh: -36; AHR act: -9; TbMetRS inhib: -1; SMARCA2 activ: 5; Efflux pump mplx: 0

Results for CC(C)C[C@H]1C(=O)N2CCC[C@H]2[C@]2(O)O[C@](NC(=O)[C@@H]3C=C4c5cccc6[nH]c(Br)c(c56)CC4N(C)C3)(C(C)C)C(=O)N12 (stereo partly drawn) ?
H9c2 TAG inh: 62*; AHR act: 2; TbMetRS inhib: -1; SMARCA2 activ: -4; Efflux pump mplx: 0; H9c2 TAG conf: 92*

How did CC(=O)c1cccc(-c2ccnc3c2CC(C(=O)NCc2ccco2)O3)c1 (stereo not drawn) do in these assays?
H9c2 TAG inh: 57*; TbMetRS inhib: 0; SMARCA2 activ: -3; H9c2 TAG conf: 59*

What do the screens show for `CCN(CC)CCNc1ccnc2cc(Cl)ccc12`?
AHR act: 0; TbMetRS inhib: 0; SMARCA2 activ: 1; Efflux pump mplx: 0

How did COc1cc(C(=O)Nc2nc3ccc(C)cc3s2)ccc1OCc1c(C)noc1C do in these assays?
H9c2 TAG inh: 51*; AHR act: -4; TbMetRS inhib: 0; SMARCA2 activ: -3; Efflux pump mplx: 0; H9c2 TAG conf: 40

How did OC(c1ccccc1)(c1ccccc1)C1CCN(CCCOc2ccncc2)CC1 do in these assays?
SMARCA2 activ: 3

What do the screens show for `Cc1cccc(-c2ccc3[nH]c4c(c3c2)CCN2C[C@@H]([C@H](C)OC(=O)Nc3ccccc3C)[C@@H](N(C)C(=O)Nc3ccccc3C)C[C@@H]42)c1`?
H9c2 TAG inh: 54*; TbMetRS inhib: -1; SMARCA2 activ: -12; H9c2 TAG conf: 66*

How did COC(=O)c1c(NC(=O)c2cccnc2)sc(C(=O)N(C)C)c1C do in these assays?
H9c2 TAG inh: 15; AHR act: 16; TbMetRS inhib: -1; SMARCA2 activ: -1; Efflux pump mplx: 0

Results for COc1ccc2ccccc2c1/C=N/NC(=O)c1cccc(C)c1 ?
H9c2 TAG inh: 4; AHR act: 18; TbMetRS inhib: 0; SMARCA2 activ: 1; Efflux pump mplx: 0

How did COc1ccc2c(c1)CCCN2C(=O)C1CCCN(S(=O)(=O)c2c(C(C)C)cc(C(C)C)cc2C(C)C)C1 (stereo not drawn) do in these assays?
SMARCA2 activ: -3

Results for Cc1cccc(NC(=O)CSc2nc3c([nH]c4ccccc43)c(=O)n2C)c1 ?
H9c2 TAG inh: 6; AHR act: 35; TbMetRS inhib: 0; SMARCA2 activ: -1; Efflux pump mplx: 0

How did O=C(Cn1c(NCCCO)nc2ccccc21)c1ccc(Cl)cc1 do in these assays?
AHR act: 5; TbMetRS inhib: -1; SMARCA2 activ: -3; Efflux pump mplx: 0

How did COc1ccccc1Nc1nnc(SCC(=O)Nc2nc(-c3ccc(F)cc3)cs2)s1 do in these assays?
H9c2 TAG inh: 51*; AHR act: 40; TbMetRS inhib: 0; SMARCA2 activ: -4; Efflux pump mplx: 1; H9c2 TAG conf: 57*

Results for CC(C)C[C@H]1COc2cc(NCCCN3CCOCC3)ccc2S(=O)(=O)N1 ?
SMARCA2 activ: -2

Results for C(=C\c1ccccc1)/CSc1nnc(COc2ccccc2)n1Cc1ccco1 ?
SMARCA2 activ: -2

What do the screens show for `Nc1c(Cl)cc(-c2csc(N3CCCC3c3nc4cc(Cl)c(Cl)cc4n3CCCO)n2)cc1Cl` (stereo not drawn)?
H9c2 TAG inh: 71*; AHR act: 16; TbMetRS inhib: 0; SMARCA2 activ: -2; Efflux pump mplx: 0; H9c2 TAG conf: 79*

How did Cc1ccc(-c2cc(C(F)F)n3ncc(C(=O)Nc4c(C)nn(Cc5c(Cl)cccc5Cl)c4C)c3n2)cc1 do in these assays?
H9c2 TAG inh: 89*; AHR act: 3; TbMetRS inhib: 0; SMARCA2 activ: -1; Efflux pump mplx: 0; H9c2 TAG conf: 47*

What do the screens show for `O=C(Nc1ccc2c(c1)OCO2)c1cc(C2CC2)on1`?
H9c2 TAG inh: -2; AHR act: 26; TbMetRS inhib: -1; SMARCA2 activ: 5; Efflux pump mplx: 0

How did COC(=O)C1=C(C)N(Cc2ccc(Br)cc2)C(=S)NC1c1ccccc1 (stereo not drawn) do in these assays?
SMARCA2 activ: -7

How did CCC(C)(C)NC(=O)C(c1ccc(OC)cc1)N(Cc1ccco1)C(=O)CCC(=O)Nc1cc(C)on1 (stereo not drawn) do in these assays?
H9c2 TAG inh: 70*; AHR act: 1; TbMetRS inhib: 0; SMARCA2 activ: -1; Efflux pump mplx: 0; H9c2 TAG conf: 57*

How did O=[N+]([O-])c1cccc(S(=O)(=O)N2CN(c3ccc(Br)cc3)c3nc4ccccc4nc32)c1 do in these assays?
H9c2 TAG inh: 62*; AHR act: 27; TbMetRS inhib: 0; SMARCA2 activ: 0; Efflux pump mplx: 0; H9c2 TAG conf: 49*

What do the screens show for `Cc1ccc2oc(NC3=NC4(CCCC4)C4=C(CCCC4=O)N3)nc2c1`?
H9c2 TAG inh: 55*; TbMetRS inhib: -1; SMARCA2 activ: -3; H9c2 TAG conf: 62*

Results for CCCC(C(=O)NC(C)(C)C)N(Cc1ccccc1)C(=O)c1snc(C(N)=O)c1N (stereo not drawn) ?
H9c2 TAG inh: 69*; TbMetRS inhib: 0; SMARCA2 activ: -5; H9c2 TAG conf: 0

What do the screens show for `Cc1cc2c(cc1C)CSC(c1ccccc1OC(=O)C(C)C)SC2`?
H9c2 TAG inh: 52*; AHR act: 0; TbMetRS inhib: 0; SMARCA2 activ: -2; Efflux pump mplx: 0; H9c2 TAG conf: 24

Results for COc1ccc(CNC(=O)Nc2nc(C(N)Cc3ccc(C(F)(F)F)cc3)cs2)cc1 (stereo not drawn) ?
H9c2 TAG inh: 61*; TbMetRS inhib: 0; SMARCA2 activ: -4; H9c2 TAG conf: 35

Results for Cc1cc(Cn2nc(-c3ccccc3)cc2C(=O)NCc2cccc(C(F)(F)F)c2)on1 ?
H9c2 TAG inh: -9; AHR act: 1; TbMetRS inhib: 1; SMARCA2 activ: 1
